Assay [1] deals with Vascular endothelial growth factor receptor 2 (Homo sapiens) (UniProt P35968).
Assay [2] has as its system HMEC-1. In words: Antiproliferative activity against HMEC1 cells incubated for 2 days by MTT assay. Type of assay: cell-based. The conditions noted are these: Homo sapiens, HMEC-1, 48 h. The essentials: (§1)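 MTT assay. Cells seeded at 3 × 10³/well (HeLa, A549, HMEC-1, HEK-293) or 5 × 10³/well (HT-29, MCF-7) in their growth media with serial compound dilutions from 10 mM DMSO stocks. Incubated 2 days at 37 °C, 5% CO₂, then MTT added for 3 h and formazan dissolved in DMSO. A540 read and viability expressed versus untreated cells. IC₅₀ determined graphically; three independent experiments.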
(Tetrazolium assays rely on reduction of a dye to a coloured formazan, in cell work by metabolically active cells.)

Assay [3] deals with A549. In words: Immunomodulatory activity in human A549 cells assessed as reduction in PD-L1 expression level at 100 uM incubated for 24 hrs by ELISA relative to control. Type of assay: functional. Also noted: scale not given: the % may be the effect or the level left. The essentials:
(§2)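 A549 cells (3·10⁵/well) treated 24 h with compound; final concentration 100 µM for some compounds and 15 µM for others per table footnote. Lysates protein-normalized by Bradford, and PD-L1 and c-Myc quantified by commercial ELISA kits as % of DMSO-treated cells. Mean ± SD of three experiments.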
For orientation: In an ELISA, binding on a coated surface is turned into a signal by an enzyme label.

Assay [4] concerns the target Vascular endothelial growth factor receptor 2 (Homo sapiens) (UniProt P35968). In words: Inhibition of VEGFR2 in HMEC1 cells assessed as phosphorylated Erk1/2 level at 10 uM incubated for 24 hrs by Western blot analysis relative to control. The format is cell-based. The essentials:
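HMEC-1 lysates from the phospho-VEGFR-2 experiment (24 h compound, serum starvation, 30 min VEGF-165 stimulation) used at 100 µg protein for SDS gel electrophoresis and PVDF transfer. Blocked in 5% milk/TBST, then probed overnight at 4 °C with anti-phospho-ERK1/2 (T202/[…]) and an HRP secondary. Chemiluminescent detection; β-actin as internal control; quantified versus DMSO control.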
On the technique in general: A western blot detects proteins with antibodies after separation by electrophoresis.

The subject of assay [5] is A549. In words: Effect on VEGFR2 in human A549 cells assessed as reduction in membrane VEGFR2 level incubated for 24 hrs by confocal laser scanning microscopic method. The format is functional, cell-based. The essentials:
(§3)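 A549 cells on cover glass treated 24 h with compound at 10 µM, then permeabilized (PEM-Triton X-100 0.5%) and fixed (3.7% formaldehyde). Direct staining 2 h at 37°C in darkness with Alexa Fluor 647 anti-VEGFR-2. Confocal imaging with a 63x oil objective, excitation 650 nm, emission 665 nm.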

Assay [6] deals with A549. In words: Induction of apoptosis in human A549 cells assessed as apoptotic cells at 100 uM incubated for 24 hrs by FITC-Annexin V staining based flow cytometric analysis (reference value: 20%). Type of assay: functional.
The test system of the next assay is HEK293. In words: Antiproliferative activity against HEK293 cells incubated for 2 days by MTT assay. The format is cell-based. The conditions noted are these: Homo sapiens, HEK293, 48 h. The essentials: as §1
In assay [7] the test system is A549. In words: Effect on VEGFR2 in human A549 cells assessed as total VEGFR2 level at 10 uM incubated for 24 hrs by flow cytometric analysis relative to control. The format is functional.
Assay [8] deals with A549. In words: Antiproliferative activity against human A549 cells incubated for 2 days by MTT assay. The format is functional, cell-based. The note with it: A549, 48 h. The essentials:
as §1

The next assay deals with HT-29. In words: Antiproliferative activity against human HT-29 cells incubated for 2 days by MTT assay. The format is functional, cell-based. The note with it: HT-29, 48 h. The essentials:
as §1

The test system of assay [9] is HMEC-1. In words: Ratio of MAC for sorafenib to MAC of test compound for antiangiogenic activity against HMEC1 cells. Type of assay: functional, Homo sapiens.
For a further assay, the system named is HeLa. In words: Antiproliferative activity against human HeLa cells incubated for 2 days by MTT assay. The format is functional, cell-based. The note with it: 48 h. The essentials:
as §1

For a further assay, the system named is MCF7. In words: Antiproliferative activity against human MCF7 cells incubated for 2 days by MTT assay. The conditions noted are these: MCF7, 48 h. Type of assay: functional, cell-based. The essentials: as §1
For assay [10], the target named is Programmed cell death 1 ligand 1 (Homo sapiens) (UniProt Q9NZQ7). In words: Binding affinity to PDL1 (unknown origin) assessed as change in melting temperature at 100 uM by fluorescence based real time RT-PCR analysis.
Chain of Programmed cell death 1 ligand 1 (Homo sapiens) (Q9NZQ7 whole entry): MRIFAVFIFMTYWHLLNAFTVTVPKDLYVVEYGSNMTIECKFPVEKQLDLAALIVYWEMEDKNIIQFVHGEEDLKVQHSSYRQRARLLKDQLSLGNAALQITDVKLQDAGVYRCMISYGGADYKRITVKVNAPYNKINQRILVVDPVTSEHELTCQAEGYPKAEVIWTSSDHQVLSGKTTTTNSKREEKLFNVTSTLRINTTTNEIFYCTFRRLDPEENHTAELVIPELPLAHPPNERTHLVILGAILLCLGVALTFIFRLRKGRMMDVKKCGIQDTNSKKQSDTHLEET
The test system of assay [11] is HMEC-1. In words: Effect on VEGFR2 in HMEC1 cells assessed as membrane VEGFR2 level at 10 uM incubated for 24 hrs by flow cytometric analysis relative to control. The format is functional, Homo sapiens. The essentials: (§4)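 HMEC-1 cells exposed 24 h to compound. Membrane VEGFR-2 measured on fixed cells stained with Alexa Fluor 647 anti-CD309; total VEGFR-2 measured on lysates or permeabilized cells. Read by flow cytometry as % of DMSO control; mean ± SD of three experiments.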

Assay [12] concerns HMEC-1. In words: Antiangiogenic activity against HMEC1 cells assessed as inhibition of tube formation incubated for 20 hrs by matrigel based tube formation assay. The format is functional, Homo sapiens. The essentials: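 HMEC-1 cells in EGM-2MV medium seeded at 2 x 10⁴ cells/well on Matrigel (10 mg/mL, gelled 30 min at 37°C) and attached for 30 min. Compounds were added at different concentrations and tube formation was assessed after 20 h at 37°C. The minimum concentration at which inhibition began was reported. Data representative of three experiments.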

For assay [13], the target named is Vascular endothelial growth factor receptor 2 (Homo sapiens) (UniProt P35968). In words: Inhibition of VEGFR2 in HMEC1 cells assessed as phosphorylated VEGFR2 level at 10 uM incubated for 24 hrs by sandwich ELISA. Type of assay: cell-based. The essentials:
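HMEC-1 cells (5 × 10⁵/well) grown to 80% confluence, starved 24 h in 0.1% FBS medium, then treated 24 h with compound. Stimulated with VEGF-165 100 ng/ml for 30 min at 37°C. Lysates Bradford-normalized; phospho-VEGFR-2 (Tyr1175) measured by sandwich ELISA, % of DMSO control.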

Assay [14] relates to A549. In words: Effect on VEGFR2 in human A549 cells assessed as membrane VEGFR2 level at 10 uM incubated for 24 hrs by flow cytometric analysis relative to control. The format is functional. The essentials: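 A549 cells incubated 24 h with compound at 10 µM. Membrane VEGFR-2 (fixed cells) and total VEGFR-2 (permeabilized or lysate) stained with Alexa Fluor 647 anti-CD309 and quantified by flow cytometry relative to DMSO control; mean ± SD of three experiments.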

Assay [15] has as its system A549. In words: Immunomodulatory activity in human A549 cells assessed as reduction in c-Myc expression level at 100 uM incubated for 24 hrs by ELISA relative to control. Type of assay: functional. Also noted: scale not given: the % may be the effect or the level left. The essentials:
as §2

Assay [16] concerns A549. In words: Antiproliferative activity against human A549 cells at 200 uM incubated for 24 hrs in presence of Jurkat T cells by trypan blue staining based Neubauer chamber method relative to control. The format is functional. The essentials: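 Co-culture of 5 × 10⁴ tumor cells/well with 2 × 10⁵ PD-1-expressing Jurkat T cells in 1.5 mL, treated 24 h with compound at 200 µM. Supernatant discarded; tumor cells trypsinized, stained with trypan blue and living cells counted in a Neubauer chamber. Proliferation inhibition (%) attributable to Jurkat presence reported; representative of three experiments.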

Assay [17] deals with HMEC-1. In words: Effect on VEGFR2 in HMEC1 cells assessed as total VEGFR2 level at 10 uM incubated for 24 hrs by flow cytometric analysis relative to control. Type of assay: functional, Homo sapiens. The essentials: as §4
Assay [18] relates to A549. In words: Immunomodulatory activity in human A549 cells assessed as inhibition of c-Myc level at 100 uM incubated for 24 hrs by confocal laser scanning microscopic method. Type of assay: functional, cell-based. The essentials: (§5)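 A549 cells on cover glass treated 24 h at 100 µM, permeabilized with PEM-Triton X-100 0.5% and fixed in 3.7% formaldehyde. Direct immunostaining 2 h at 37°C in darkness with anti-PD-L1-AlexaFluor647 (excitation 650, emission 665 nm) and anti-c-Myc-FITC (excitation 488, emission 496–535 nm). Confocal microscopy, 63x oil objective.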

Assay [19] deals with HMEC-1. In words: Antiangiogenic activity against HMEC1 cells assessed as inhibition of neovascularization at 0.01 to 1 uM incubated for 20 hrs. Type of assay: functional, cell-based. The conditions noted are these: Homo sapiens. The essentials: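 HMEC-1 cells seeded on Matrigel-coated wells (10 mg/mL Matrigel, gelled 30 min at 37°C) at 2 x 10⁴ cells/well in EGM-2MV medium and allowed to attach 30 min. Compound was then added at 1, 0.1 and 0.01 µM, and tube destruction was assessed after 20 h at 37°C by imaging.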

The test system of assay [20] is A549. In words: Immunomodulatory activity in human A549 cells assessed as inhibition of PD-L1 level at 100 uM incubated for 24 hrs by confocal laser scanning microscopic method. Type of assay: functional, cell-based. The essentials: as §5
Assay [21] concerns A549. In words: Effect on VEGFR2 in human A549 cells assessed as inhibition of VEGFR2 protein internalization to nucleus incubated for 24 hrs by confocal laser scanning microscopic method. Type of assay: functional, cell-based. The essentials:
as §3

Activity calls are given as the source filed them. The rule behind the calls is not given here.

Chain of Vascular endothelial growth factor receptor 2 (Homo sapiens) (P35968 whole entry): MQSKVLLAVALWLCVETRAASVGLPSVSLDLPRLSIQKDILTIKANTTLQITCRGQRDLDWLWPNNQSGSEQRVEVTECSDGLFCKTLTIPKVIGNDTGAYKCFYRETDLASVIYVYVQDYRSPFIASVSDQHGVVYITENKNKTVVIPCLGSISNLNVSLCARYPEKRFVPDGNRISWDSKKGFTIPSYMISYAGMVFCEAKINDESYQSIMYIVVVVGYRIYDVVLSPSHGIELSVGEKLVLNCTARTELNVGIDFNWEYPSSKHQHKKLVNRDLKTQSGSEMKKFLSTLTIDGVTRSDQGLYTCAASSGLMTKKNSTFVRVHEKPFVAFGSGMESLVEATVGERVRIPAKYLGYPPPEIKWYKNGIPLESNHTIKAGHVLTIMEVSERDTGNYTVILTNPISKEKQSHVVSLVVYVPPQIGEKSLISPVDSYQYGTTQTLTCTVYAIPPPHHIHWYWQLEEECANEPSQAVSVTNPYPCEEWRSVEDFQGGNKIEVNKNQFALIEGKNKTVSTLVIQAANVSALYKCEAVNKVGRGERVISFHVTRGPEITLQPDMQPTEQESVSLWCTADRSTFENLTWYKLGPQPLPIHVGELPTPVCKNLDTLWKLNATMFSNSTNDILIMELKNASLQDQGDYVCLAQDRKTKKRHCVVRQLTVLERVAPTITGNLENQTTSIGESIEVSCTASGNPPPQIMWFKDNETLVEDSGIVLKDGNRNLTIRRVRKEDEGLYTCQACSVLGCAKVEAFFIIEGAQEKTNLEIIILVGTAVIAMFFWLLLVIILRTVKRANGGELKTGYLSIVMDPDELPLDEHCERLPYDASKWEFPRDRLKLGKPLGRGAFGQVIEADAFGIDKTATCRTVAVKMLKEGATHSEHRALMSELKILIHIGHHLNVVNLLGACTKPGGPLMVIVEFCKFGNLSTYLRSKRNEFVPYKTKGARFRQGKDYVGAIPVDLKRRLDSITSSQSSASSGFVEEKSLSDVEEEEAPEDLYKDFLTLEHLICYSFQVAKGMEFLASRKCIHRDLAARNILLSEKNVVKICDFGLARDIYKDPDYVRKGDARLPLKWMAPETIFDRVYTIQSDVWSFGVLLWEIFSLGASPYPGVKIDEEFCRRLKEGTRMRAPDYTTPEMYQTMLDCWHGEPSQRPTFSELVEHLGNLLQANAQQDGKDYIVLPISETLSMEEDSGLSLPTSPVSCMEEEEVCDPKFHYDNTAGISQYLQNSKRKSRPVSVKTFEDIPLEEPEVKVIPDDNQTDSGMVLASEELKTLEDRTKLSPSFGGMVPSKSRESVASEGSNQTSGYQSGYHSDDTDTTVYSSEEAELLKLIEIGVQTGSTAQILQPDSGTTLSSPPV

In general, ΔTm refers to the change in melting temperature against a reference sample. By IC50 is commonly meant the midpoint of a concentration-inhibition curve. In the case of `COc1ccc(/C=C/c2cccc(NC(=O)Nc3cccc(Cl)c3)c2)cc1`, the thermal shift (ΔTm) was 8.35 °C in [1] and 3.91 °C in [10]. In addition, the half-inhibitory concentration (IC50) was determined as 2 µM in the assay on HMEC-1 [2]; 2.4 µM with HEK293; 7.7 µM in the assay on A549 [8]; 3.5 µM in the assay with HT-29; 11.3 µM in the assay on HeLa; 4.3 µM in the assay with MCF7. Besides, the Activity in the assay on A549 [3] was 49%; in the assay with A549 [6], 75%; in the assay with A549 [7] it was 32%; with HMEC-1 [11], 55%; in the assay with A549 [14], 52%; in the assay with A549 [15], 65%. The Activity worked out at 76% in the assay with A549 [16] and 106% with HMEC-1 [17]. The outcome in [4] and in [13] was inactive. In the assay with A549 [5], the result was Active. In addition, the Ratio with HMEC-1 [9] is 100. Also, the MAC with HMEC-1 [12] stood at 0.1 µM.

Take `COc1ccc(/C=C/c2cccc(NC(=O)Nc3ccc(Cl)cc3)c2)cc1`: the figures for the ΔTm in assay [1] and in assay [10] were 6.25 °C and 1.18 °C, respectively. The IC50 with HMEC-1 [2] was found to be 1.8 µM; in the assay with HEK293, 1 µM; in the assay on A549 [8], 1.5 µM; with HT-29 it was 0.52 µM; in the assay with HeLa it was 0.7 µM; with MCF7, 0.4 µM. Besides, the result in the assay on A549 [18], in the assay on A549 [5], with HMEC-1 [19], with A549 [20] and in the assay on A549 [21] was Active. Further, the Activity in the assay with A549 [3] is 25%; in the assay on A549 [6] it was 48%; in the assay with A549 [7], 10%; in the assay on HMEC-1 [11], 56%; in the assay with A549 [14], 56%; with A549 [15], 37%. In addition, the Activity in the assay on A549 [16] is listed as 86%; with HMEC-1 [17] it was 109%. For the same molecule, the result in assay [4] and in assay [13] was inactive. The Ratio in the assay on HMEC-1 [9] is recorded as 100. Moreover, the MAC in the assay with HMEC-1 [12] stood at 0.1 µM.

(Values after ChEMBL document CHEMBL4346668, “Novel multitarget inhibitors with antiangiogenic and immunomodulator properties” (Eur J Med Chem, 2019).)
